The source made the active and inactive calls. No cut-off for these calls is given here.
Key:
Mus musculus [1] = test: Antiinflammatory activity in Swiss albino mouse assessed as reduction in carrageenan-induced paw edema at 40 mg/kg, po relative to control; assay type: functional; set-up: scale not given: the % may be the effect or the level left
In short: (§1)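 Intraplantar carrageenan, compound po in CMC; volume of right hind paw measured 4 h after carrageenan injection and compared with saline/carrageenan-treated controls; percent oedema reduction.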

Mus musculus [2] = test: Antihyperalgesic activity in Swiss albino mouse assessed as reduction in carrageenan-induced inflammation at 20 mg/kg, po after 60 mins relative to control; assay type: functional; set-up: scale not given: the % may be the effect or the level left
Liver = test: Induction of nitric oxide production in Wistar rat liver homogenate assessed as NOx level at 1 mM; assay type: functional, tissue-based; conditions: TDE = time-dependent effect
Rattus norvegicus [3] = test: Drug metabolism in Wistar rat plasma assessed as 2-(1-(4-fluorophenyl)-2-methyl-5-(4-(methylsulfonyl)phenyl)-1H-pyrrol-3-yl)-N-(2-hydroxyethyl)acetamide metabolite at 10 mg/kg, po up to 6 hrs by LC-MS/MS analysis; assay type: ADME, organism-based; set-up: dose 10 mg/kg, route oral; conditions: in vivo
In short: (§2)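 Male Han Wistar rats, three per route, single 10 mg/kg/5 mL dose iv or po in 5% DMSO, 5% Cremophor EL, 0.1% Tween 80 in 150 mM phosphate buffer pH 7. Jugular-vein blood sampled, plasma methanol-precipitated, parent and hydroxy metabolite quantified by LC–MS/MS in positive ESI MRM mode (LLOQ 1–15 ng/mL).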

Mus musculus [4] = test: Antihyperalgesic activity in Swiss albino mouse assessed as reduction in carrageenan-induced inflammation at 40 mg/kg, po after 30 mins relative to control; assay type: functional; set-up: scale not given: the % may be the effect or the level left
[5] = Solubility of the compound in phosphate buffer saline at pH 7.4 after 90 mins by HPLC analysis; assay type: physicochemical
In short: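 DMSO stock (20 mM) diluted 2 µL into 198 µL PBS 0.01 M pH 7.4 or pepsin-free SGF 0.05 M pH 1.5, duplicate wells, shaken 90 min at 300 rpm. Filtrates analysed by HPLC with photodiode-array detection against seven-point standards (1–200 µM).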

[6] = Metabolic stability in Sprague-Dawley rat plasma assessed as compound remaining after 60 mins by LC-MS/MS analysis; assay type: ADME, cell-free; conditions: read-out: Stability
In short: (§3)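 Compound (12 µL of 1 mM DMSO solution into 588 µL medium) incubated in PBS pH 7.4, pepsin-free SGF pH 1.5, or EDTA rat plasma. Aliquots taken at 0, 30, 60, 120 min and quenched with ice-cold acetonitrile containing internal standard; parent remaining as percent.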

Thoracic aorta [7] = test: Ex vivo vasorelaxant activity in Wistar rat endothelium thoracic aortic ring assessed as reduction of KCl-induced contraction; assay type: functional, tissue-based
In short: (§4)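 Endothelium-denuded thoracic aortic rings from male Wistar rats (250–350 g) in oxygenated Tyrode-type buffer at 37 °C, isometric tension recording. Rings precontracted with 30 mM KCl, then 3-fold increasing compound concentrations (1 nM–10 µM) added, also with 1 µM ODQ preincubated. Emax as % of KCl tone; pIC50; mean ± SE of 6–10 experiments.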

[8] = Oral bioavailability in Wistar rat at 10 mg/kg by LC-MS/MS analysis; assay type: ADME, organism-based; conditions: in vivo; in short: as §2
[9] = Clearance in Wistar rat at 10 mg/kg, iv by LC-MS/MS analysis; assay type: ADME, organism-based; set-up: dose 10 mg/kg, route intravenous; conditions: in vivo; in short: as §2
Mus musculus [10] = test: Antiinflammatory activity in Swiss albino mouse assessed as reduction in carrageenan-induced paw edema at 20 mg/kg, po relative to control; assay type: functional; set-up: scale not given: the % may be the effect or the level left; in short: as §1
Mus musculus [11] = test: Antihyperalgesic activity in Swiss albino mouse assessed as reduction in carrageenan-induced inflammation at 20 mg/kg, po after 90 mins relative to control; assay type: functional; set-up: scale not given: the % may be the effect or the level left
Rattus norvegicus [12] = test: Volume of distribution at steady state in Wistar rat at 10 mg/kg, iv by LC-MS/MS analysis; assay type: ADME, organism-based; set-up: dose 10 mg/kg, route intravenous; conditions: in vivo
Mus musculus [13] = test: Antihyperalgesic activity in Swiss albino mouse assessed as reduction in carrageenan-induced inflammation at 40 mg/kg, po after 120 mins relative to control; assay type: functional; set-up: scale not given: the % may be the effect or the level left
[14] = Metabolic stability in Sprague-Dawley rat plasma assessed as compound remaining after 30 mins by LC-MS/MS analysis; assay type: ADME, cell-free; conditions: read-out: Stability; in short: as §3
Mus musculus [15] = test: Antihyperalgesic activity in Swiss albino mouse assessed as reduction in carrageenan-induced inflammation at 40 mg/kg, po after 60 mins relative to control; assay type: functional; set-up: scale not given: the % may be the effect or the level left
[16] = biological target: Prostaglandin G/H synthase 1 (Homo sapiens, UniProt P23219); test: Inhibition of COX-1 in human whole blood assessed as thromboxane B2 production by RIA
[17] = biological target: T1, Prostaglandin G/H synthase 2 (Mus musculus, UniProt Q05769); test: Inhibition of LPS-induced COX-2 in mouse J774 cells using arachidonic acid as substrate assessed as inhibition of prostaglandin E2 production preincubated for 15 mins followed by substrate addition measured after 30 mins by RIA; assay type: cell-based
T1 sequence (Q05769 whole entry): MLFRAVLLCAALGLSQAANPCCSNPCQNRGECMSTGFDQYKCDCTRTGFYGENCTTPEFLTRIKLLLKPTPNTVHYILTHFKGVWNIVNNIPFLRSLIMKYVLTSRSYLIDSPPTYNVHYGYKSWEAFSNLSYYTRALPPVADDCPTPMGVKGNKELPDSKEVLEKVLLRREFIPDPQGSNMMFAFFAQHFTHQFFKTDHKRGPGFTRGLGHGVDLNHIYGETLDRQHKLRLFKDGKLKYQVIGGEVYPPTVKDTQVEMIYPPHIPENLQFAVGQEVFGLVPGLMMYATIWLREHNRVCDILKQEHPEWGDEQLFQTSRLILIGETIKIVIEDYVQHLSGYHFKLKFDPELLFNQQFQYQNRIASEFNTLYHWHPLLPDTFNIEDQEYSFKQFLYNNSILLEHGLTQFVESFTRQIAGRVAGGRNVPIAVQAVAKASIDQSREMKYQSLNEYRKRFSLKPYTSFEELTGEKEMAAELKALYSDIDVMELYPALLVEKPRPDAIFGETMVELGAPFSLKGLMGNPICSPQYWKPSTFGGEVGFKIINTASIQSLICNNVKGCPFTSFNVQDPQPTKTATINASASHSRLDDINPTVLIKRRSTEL

Mus musculus [18] = test: Analgesic activity in po dosed Swiss albino mouse assessed as reduction of acetic acid-induced writhing measured every 10 mins after 5 mins of administration; assay type: functional, organism-based
In short: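 Male Swiss albino mice (23–25 g), compound given orally in CMC vehicle; writhing induced by 0.6% acetic acid (10 mL/kg) ip. Stretching movements counted for 10 min, starting 5 min after administration; percent reduction versus CMC-treated animals.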

Mus musculus [19] = test: Antihyperalgesic activity in Swiss albino mouse assessed as reduction in carrageenan-induced inflammation at 20 mg/kg, po after 30 mins relative to control; assay type: functional; set-up: scale not given: the % may be the effect or the level left
[20] = Metabolic stability in Sprague-Dawley rat plasma assessed as compound remaining after 120 mins by LC-MS/MS analysis; assay type: ADME, cell-free; conditions: read-out: Stability; in short: as §3
Thoracic aorta [21] = test: Ex vivo vasorelaxant activity in Wistar rat endothelium thoracic aortic ring assessed as reduction of KCl-induced contraction in presence of guanylate cyclase inhibitor ODQ; assay type: functional; in short: as §4
[22] = Stability of the compound in phosphate buffer saline assessed as compound remaining at pH 7.4 after 120 mins by LC-MS/MS analysis; assay type: physicochemical; conditions: read-out: Stability; in short: as §3

Sequence of Prostaglandin G/H synthase 1 (P23219 whole entry): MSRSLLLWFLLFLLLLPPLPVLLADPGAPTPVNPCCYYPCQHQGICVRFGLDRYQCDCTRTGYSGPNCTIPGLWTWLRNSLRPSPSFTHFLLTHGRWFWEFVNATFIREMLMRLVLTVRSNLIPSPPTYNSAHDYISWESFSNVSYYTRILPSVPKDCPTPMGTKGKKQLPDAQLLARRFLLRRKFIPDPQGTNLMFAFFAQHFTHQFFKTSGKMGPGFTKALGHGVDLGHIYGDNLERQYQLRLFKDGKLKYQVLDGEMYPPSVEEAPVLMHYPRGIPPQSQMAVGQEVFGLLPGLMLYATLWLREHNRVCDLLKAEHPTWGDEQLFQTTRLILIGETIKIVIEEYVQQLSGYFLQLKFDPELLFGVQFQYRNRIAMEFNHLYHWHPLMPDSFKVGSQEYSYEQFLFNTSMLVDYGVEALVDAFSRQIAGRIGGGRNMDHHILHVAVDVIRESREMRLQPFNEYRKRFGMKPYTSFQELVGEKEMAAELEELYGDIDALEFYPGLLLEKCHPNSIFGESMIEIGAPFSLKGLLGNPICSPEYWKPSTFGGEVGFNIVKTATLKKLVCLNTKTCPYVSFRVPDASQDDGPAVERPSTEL

Question: Which results are given for `Cc1c(CC(=O)NCCO[N+](=O)[O-])cc(-c2ccc(S(C)(=O)=O)cc2)n1-c1ccc(F)cc1`?
Answer: Activity (Mus musculus [1]): 10%; Activity (Mus musculus [2]): 30%; Activity (Liver): tde; Drug metabolism (Rattus norvegicus [3]): Active; Activity (Mus musculus [4]): 32%; solubility at 1.5 h [5]: > 200 µM; remaining at 1 h [6]: 100%; IC50 (Thoracic aorta [7]): 4900 nM; bioavailability [8]: 24%; clearance [9]: 10 mL/min; Activity (Mus musculus [10]): 4%; Activity (Mus musculus [11]): 20%; Vdss (Rattus norvegicus [12]): 367 mL; Activity (Mus musculus [13]): 0%; remaining at 0.5 h [14]: 100%; Activity (Mus musculus [15]): 60%; IC50 [16]: 600 nM; IC50 [17]: 249 nM; Activity (Mus musculus [18]): Dose-dependent effect; Activity (Mus musculus [19]): 28%; remaining at 2 h [20]: 100%; Activity (Thoracic aorta [21]): inactive; remaining at 2 h [22]: 100%

Source: ChEMBL document CHEMBL3102735, “Enhancing the pharmacodynamic profile of a class of selective COX-2 inhibiting nitric oxide donors” (Bioorg Med Chem, 2014)
